Rows were chosen to be rich in hits. Some 2.4% of all compounds tested hit in one or more screens of this group.
MT stabilize HCS: microtubule stabilizers in HeLa cells, primary screen, imaging, high-content imaging; HeLa tubulin immunostaining HCS, 24 h; share of cells brighter than vehicle mean+2SD; % tubulin-high responders, % at 10 µM; 0.83% of 200,000 active;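 active = plate Z-score above 3 for both tubulin-high and condensed-nucleus cell shares, with cell loss under 80%, at 10 µM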;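 note: anti alpha tubulin signal scored within the nucleus-defined area of each cell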
EP2 antag: human EP2 receptor antagonists, primary screen, TR-FRET cAMP, C6 glioma cells; Prostaglandin E2 receptor EP2 subtype (Homo sapiens), P43116; 0.52% of 260,000 active; inhibition, % at 25 µM; C6 glioma cells expressing human EP2; cells stimulated with saturating PGE2;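 active = percent inhibition above 40 after rounding to a whole number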;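 note: rat C6 glioma host cells with rolipram phosphodiesterase inhibitor present; the protocol text gives 20 µM as final concentration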
Target sequence (P43116 whole entry, looked up): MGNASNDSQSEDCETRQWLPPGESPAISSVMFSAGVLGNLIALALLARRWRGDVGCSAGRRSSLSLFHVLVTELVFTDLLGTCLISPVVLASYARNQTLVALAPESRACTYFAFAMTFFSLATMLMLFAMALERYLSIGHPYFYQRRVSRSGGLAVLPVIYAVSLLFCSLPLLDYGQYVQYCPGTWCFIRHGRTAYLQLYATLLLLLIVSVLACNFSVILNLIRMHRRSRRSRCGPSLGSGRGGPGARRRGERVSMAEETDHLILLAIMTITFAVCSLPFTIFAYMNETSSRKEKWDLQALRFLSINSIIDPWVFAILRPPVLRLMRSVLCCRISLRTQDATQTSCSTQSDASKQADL
HMGR II inh: inhibitors of E. faecalis class II HMGR, primary screen, biochemical, Enterococcus faecalis; HMG-CoA reductase (Enterococcus faecalis, mvaE); purified E. faecalis HMGR, NADPH absorbance 340 nm kinetic; inhibition, % at 10 µM; 0.41% of 190,000 active; AID 1066, 2008;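 active = inhibition above a set limit, the median over all tested compounds plus 3 SD, cut at about 9.5% in these data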;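 note: enzyme runs in reverse so mevalonate oxidation gives rising NADPH absorbance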
bCat nuc transl: modulators of beta-catenin nuclear translocation, primary screen, imaging, HeLa cells, immunofluorescence, high-content; 0.3% of 190,000 active; nuclear translocation activity, % at 5 µM; AID 1665, 2009;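 active = nuclear translocation activity above 50% at 5 µM, with a well cell count of 50 or more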;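 note: per-cell ratio of nuclear to cytoplasmic median beta-catenin stain intensity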
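test system = HeLa cells, endogenous beta-catenin | dosing = single 5 µM dose plus 0.02–20 µM confirmation series | times = compound treatment 24 h, 37°C, 5% CO2 | technique = beta-catenin immunofluorescence imaging with DAPI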
EP2 modulator: EP2 receptor modulators, cAMP readout, primary screen, cell-based, HTRF cAMP, PGE2 stimulation; Prostaglandin E2 receptor EP2 subtype (Homo sapiens), P43116; EP2-expressing cells, cAMP HTRF FRET, PGE2 co-stimulation; induction, % at 25 µM; 0.83% of 260,000 active; AID 940, 2007;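 active = compounds whose cAMP rise, as percent of the full-agonist control response, exceeds 60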;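 note: rat C6 glioma line stably carrying human EP2 under a CMV promoter; the protocol text gives 20 µM as final concentration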
TbHK1 inh: Trypanosoma brucei hexokinase 1 inhibitors, primary screen, biochemical, G6PDH-coupled NADH absorbance, MLSCN library; hexokinase 1 [Trypanosoma brucei]; recombinant TbHK1, G6PDH-coupled NADH A340; inhibition, % at 10 µM; 0.11% of 220,000 active;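 active = inhibition of 50% or more in the single-dose primary screen; inactive = inhibition below 50%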
EP2 cAMP induct: cAMP induction in EP2, EP4, beta2-AR and parental cells, confirmation, counter-screen for EP2 modulator project, cell-based, five parallel assays, C6 glioma, HEK293; shares compounds with EP2 modulator; cAMP HTRF induction; plus low (about EC15) PGE2 agonist; calls only at 20 µM (by protocol); 47% of 1,300 active; AID 1080, 2008;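 active = cAMP induction above 50% in the main assay while under 30% in all four parallel counter assays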;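 note: rat C6 glioma cells stably expressing human EP2 receptor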
A number is an active result; i = inactive; nt = not tested or not shown; + = active, no number; ! = not active in a repeat.

SMILES	MT stabilize HCS	EP2 antag	HMGR II inh	bCat nuc transl	EP2 modulator	TbHK1 inh	EP2 cAMP induct
CCOc1ccc(N(Cc2ccc(OC)c(OC)c2)C(=O)c2ccco2)cc1	i	i	i	i	i	i	nt
O=C(Nc1ccc(O)cc1)c1cc(S(=O)(=O)N2CCCCC2)ccc1Cl	nt	i	nt	nt	i	nt	nt
CC(C)Sc1nc2sc3c(c2c2nnc(SCC(=O)NCc4ccco4)n12)CCCC3	i	i	i	i	i	i	i
C(=N/n1c2ccccc2c2ccccc21)/c1ccco1	i	i	i	nt	65	i	+
CCOP(=O)(OCC)c1nc(/C=C/c2ccccc2)oc1NCc1ccc(OC)cc1	i	i	i	nt	i	i	nt
Cc1nnc(SCC(=O)N2c3ccccc3C(C)(c3ccccc3)CC2(C)C)s1 (stereo not given)	i	i	i	i	67	i	i
COc1cccc(Cn2c(Oc3ccccc3)nc3c2c(=O)n(C)c(=O)n3C)c1	i	i	i	i	i	i	nt
CCC(C)N(C)C(=O)c1cc2ccccc2c(-c2ccccc2Cl)n1 (stereo not given)	i	i	i	i	69.8!	i	i
CCN(CCO)c1ncnc2c1sc1nc(C(C)C)c3c(c12)CC(C)(C)OC3	i	i	i	i	79	i	i
CSc1nc2nccc(-c3ccc(Oc4ccccc4)cc3)n2n1	i	i	i	i	i	i	nt
CCOC(=O)c1c(NC(=O)CSc2nc(N)cc(N)n2)sc2c1CCCC2	nt	i	nt	nt	i	nt	nt
C=CCOc1ccccc1CNc1cccc(F)c1	i	i	i	i	72	i	i
Cc1cccc(C)c1NC(=O)CSc1nnc(Cn2nnc(-c3ccccc3)n2)n1-c1ccccc1	i	i	i	i	73.8	i	i
O=C(Nc1nnc(-c2ccc(Cl)cc2)o1)C1CCCCC1	nt	i	nt	i	i	i	nt
COc1ccc(N(CC(=O)N/N=C/c2ccc(OC3CSC3)cc2)S(=O)(=O)c2ccccc2)cc1	i	i	i	i	i	i	nt
O=C(/C(=C/O)N=Nc1ccccc1)c1cccs1	i	i	i	i	81.1	i	+
CCCn1c(SCC(=O)Nc2ccc(C(C)=O)cc2)nnc1C(C)C	nt	i	nt	nt	i	nt	nt
CCOP(=O)(OCC)c1nc(-c2cccc3ccccc23)oc1NCc1ccc(OC)cc1	i	i	i	i	71	i	i
CN(C)c1nc(-c2ccccc2)c2cnn(Cc3ccccc3)c2n1	i	i	i	i	73.3	i	+
Cc1ccc(-c2cc3ccccc3nc2N2CCOCC2)cc1	i	i	i	i	73	i	i
CC1CCCN(c2ccc(C(=O)NC3CCCCC3)cn2)C1 (stereo not given)	nt	i	nt	nt	i	nt	nt
O=C(Nc1ccccc1N1CCCCC1)c1cnccn1	i	i	i	i	66.2	i	+
CCOC(=O)C(Cc1ccccc1)(NC(C)=O)C(=O)OCC	i	i	i	i	85	i	i
Cc1ccc(O)c(C2=Nc3ccccc3N=C(c3cccs3)C2)c1	i	i	i	i	69	i	i
COc1ccccc1-n1c(SCC(=O)NC2CCCCC2)nnc1-c1ccccc1	nt	i	nt	nt	i	nt	nt
SMILES	MT stabilize HCS	EP2 antag	HMGR II inh	bCat nuc transl	EP2 modulator	TbHK1 inh	EP2 cAMP induct
Cc1ccc(N(Cc2ccccc2)Cc2ccccc2)cc1	nt	i	nt	nt	i	nt	i
Nc1nc(N2CCOCC2)nc(N(c2ccccc2)c2ccccc2)n1	i	i	i	nt	i	i	nt
COCCn1c(C)cc(C(=O)CSc2nc3ccccc3c(=O)[nH]2)c1C	i	i	i	i	i	i	nt
COc1ccc(-c2cc(C(F)(F)F)nc(SCC(=O)Nc3cc(C)cc(C)c3)n2)cc1OC	nt	i	nt	nt	i	nt	nt
CCN(CC)S(=O)(=O)c1ccc(NC(=O)c2sc3ccccc3c2Cl)cc1	nt	i	nt	nt	i	nt	nt
c1ccc(-c2noc(-c3ccccc3-c3ccccc3)n2)cc1	i	i	i	i	i	i	+
CCn1c(O)c(N=NC(=O)CNC(=O)c2ccco2)c2ccccc21	i	i	i	i	i	i	nt
Nc1c(C(=O)NCc2ccccc2)c2nc3ccccc3nc2n1CCCN1CCOCC1	i	i	i	i	77	i	i
CCOc1ccc(C2/C(=C(/O)c3ccc(OC)c(OC)c3)C(=O)C(=O)N2C)cc1 (stereo not given)	nt	i	nt	nt	i	nt	nt
Cc1cc(SCCC(=O)O)nc2c(C)cccc12	i	i	i	nt	82.1	i	i
Clc1ccc(-c2nn3c(-c4ccccc4)nnc3s2)cc1	i	i	i	i	72.8	i	+
Cc1ccc(-c2cc(-c3ccc(C)o3)nc(N)c2C#N)cc1	i	i	i	i	i	i	nt
O=C(c1cccs1)N1N=C(c2ccccc2)CC1c1ccc(O)cc1 (stereo not given)	i	i	i	i	74	i	i
CCOC(=O)CN1N=C(c2ccccc2)Cn2c(cc3ccccc32)C1=O	nt	nt	nt	nt	i	nt	nt
COc1ccccc1/C=N/N(C(C)=O)c1nc(-c2ccc(F)cc2)cs1	i	i	i	i	73	i	i
CCOC(=O)c1cc(CC)sc1NC(=O)c1cc(OC)c(OC)c(OC)c1	i	i	i	nt	67.8	i	+
Cc1c(F)cccc1NC(=O)CCCCCC1NC(=O)NC1C (stereo not given)	i	i	i	i	77	i	i
CCCC(=Nc1ccccc1OC)C1=C(O)CC(c2ccccc2)CC1=O (stereo not given)	i	i	i	nt	i	i	nt
O=S(=O)(Nc1ccc2c(c1)nc1n2CCN(Cc2ccccc2)C1)c1ccccc1	i	i	i	i	i	i	nt
CNC[C@H](O)c1ccc(O)c(O)c1	i	i	i	nt	86.0	i	i
CCOc1ccc(-c2[nH]nc3c2C(c2c(OC)cc(OC)cc2OC)C(C#N)=C(N)O3)cc1 (stereo not given)	nt	i	nt	nt	i	nt	nt
Cc1cc(C)cc(OC2CCCCC2NS(=O)(=O)c2ccccc2)c1 (stereo not given)	i	i	i	i	65.2	i	+
CC1=CC(C)(C)N(C(=O)CSc2nnc(C)s2)c2ccc(C)cc21	i	i	i	i	i	i	nt
CCOC(=O)c1c(NC(=O)Cc2cccs2)sc(C)c1C	i	i	i	i	62	i	i
COc1ccc(OC)c(NS(=O)(=O)c2ccc(Cl)s2)c1	i	i	i	i	i	i	nt
CCOCc1nnc(NC(=O)C2ON=C(c3ccc(F)cc3)C2C)s1 (stereo not given)	nt	i	nt	nt	i	nt	nt
Cc1cccc(OCc2n[nH]c(=S)n2Cc2ccccc2)c1	i	i	i	i	i	i	i
Cc1oncc1-c1csc(-c2ccccc2Cl)n1	i	i	i	i	69	i	+
C=CCSc1nc2ccccc2n1S(=O)(=O)c1ccc(C)cc1	i	i	i	i	66.6	i	+
CC(C)c1nc2sc3c(c2c2nnc(SCC(=O)Nc4ccccc4F)n12)CCCC3	nt	i	nt	nt	i	nt	nt
